Measurements published in ChEMBL document CHEMBL1158128, “Cytotoxic styryl-lactones from the leaves and twigs of Polyalthia crassa” (2006).
Values after ≈ are worked out from the molar mass of the structure shown.

How the values were obtained:
Conditions in all cases: read-out: ED50 (the source's name)
KB = assay: Cytotoxicity against human KB cells by SRB assay; format: functional
In short: (§1)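 Colorimetric cytotoxicity read-out on a panel of cultured mammalian cancer cell lines, run by an earlier published method, with ellipticine as the positive control.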

[1] = Cytotoxicity against rat ASK cells by SRB assay
Lu1 = assay: Cytotoxicity against human Lu1 cells by SRB assay; format: functional; in short: as §1
P388 = assay: Cytotoxicity against mouse P388 cells by SRB assay; format: functional; in short: as §1
[2] = Cytotoxicity against human BCA1 cells by SRB assay; format: functional; in short: as §1
Col2 = assay: Cytotoxicity against human Col2 cells by SRB assay; format: functional; in short: as §1

SMILES | EC50 (KB) [µg/mL] | EC50 [1] [µg/mL] | EC50 (Lu1) [µg/mL] | EC50 (P388) [µg/mL] | EC50 [2] [µg/mL] | EC50 (Col2) [µg/mL]
O=C1C=C[C@H](OC(=O)/C=C/c2ccccc2)[C@H]([C@H](OC(=O)/C=C/c2ccccc2)[C@H](OC(=O)/C=C/c2ccccc2)c2ccccc2)O1 | > 5 | > 5 | > 5 | 3.1 (≈ 4.84 µM) | > 5 | > 5
O=C1C=C[C@H](OC(=O)/C=C/c2ccccc2)[C@H]([C@H](O)[C@H](O)c2ccccc2)O1 | 1.7 (≈ 4.47 µM) | 1.6 (≈ 4.21 µM) | 1.9 (≈ 4.99 µM) | 0.18 (≈ 0.473 µM) | 0.92 (≈ 2.42 µM) | 1.9 (≈ 4.99 µM)
O=C1C=C[C@]2(C[C@H](O)[C@@H](c3ccccc3)O2)O1 | 3.3 (≈ 14.2 µM) | 3.1 (≈ 13.3 µM) | > 5 | 1.1 (≈ 4.74 µM) | 3.2 (≈ 13.8 µM) | 4 (≈ 17.2 µM)
O=C(/C=C/c1ccccc1)O[C@@H]1[C@H]([C@@H](O)c2ccccc2)O[C@H]2CC(=O)O[C@@H]12 [(+)-CRASSALACTONE B] | > 5 | > 5 | > 5 | 3.8 (≈ 9.99 µM) | > 5 | > 5
O=C(/C=C/c1ccccc1)O[C@H](c1ccccc1)[C@H]1O[C@@H]2CC(=O)O[C@@H]2[C@H]1O [(+)-CRASSALACTONE C] | > 5 | > 5 | > 5 | > 5 | > 5 | > 5
COc1c(O)cc2c3c(cc4ccccc4c13)NC2=O [ARISTOLACTAM AII] | > 5 | > 5 | > 5 | 2.7 (≈ 10.2 µM) | > 5 | > 5
Cc1c2ccncc2c(C)c2c1[nH]c1ccccc12 [ELLIPTECINE] | 0.65 (≈ 2.64 µM) | 0.6 (≈ 2.44 µM) | 0.56 (≈ 2.27 µM) | 0.52 (≈ 2.11 µM) | 0.65 (≈ 2.64 µM) | 0.53 (≈ 2.15 µM)
